Columns and labels:
HepG2 = experiment: Antiproliferative activity against human HepG2 cells after 72 hrs by MTT assay; assay type: functional, cell-based; conditions: HepG2, 72 h
Outline: (§1)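 MTT assay. Log-phase cells were seeded at 3×10^3 cells/well and left overnight, then exposed to serial dilutions of compound (DMSO solutions) for 72 h in RPMI 1640 with 10% heat-inactivated FBS at 37 °C, 5% CO2. MTT (5 mg/mL, 20 µL) was added for 4 h at 37 °C and the formazan dissolved in DMSO. A490 was read. % inhibition = (1 − sample OD/control OD)×100; IC50 is the 50% growth-inhibition concentration. Triplicates, n = 3 independent experiments.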

HT-29 = experiment: Antiproliferative activity against human HT-29 cells after 72 hrs by MTT assay; assay type: functional, cell-based; conditions: HT-29, 72 h; outline: as §1
HeLa [1] = experiment: Antiproliferative activity against human HeLa cells after 72 hrs by MTT assay; assay type: functional, cell-based; outline: as §1
BGC-823 = experiment: Antiproliferative activity against human BGC823 cells after 72 hrs by MTT assay; assay type: functional, cell-based; conditions: BGC-823, 72 h; outline: as §1
A549 = experiment: Antiproliferative activity against human A549 cells after 72 hrs by MTT assay; assay type: functional, cell-based; conditions: A549, 72 h; outline: as §1
MDCK = experiment: Antiproliferative activity against MDCK cells after 72 hrs by MTT assay; assay type: cell-based; conditions: Canis lupus familiaris; outline: as §1
[2] = Therapeutic index, ratio of IC50 for MDCK cells to IC50 for human HepG2 cells
Outline: (§2)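 Ratios were calculated from MTT IC50 values (72 h exposure, A490 read-out, n = 3). Potency index = cisplatin IC50 / compound IC50. Therapeutic index = MDCK IC50 / tumour-line IC50.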

[3] = Therapeutic index, ratio of IC50 for MDCK cells to IC50 for human HT-29 cells; outline: as §2
HeLa [4] = experiment: Therapeutic index, ratio of IC50 for MDCK cells to IC50 for human HeLa cells; outline: as §2
[5] = Therapeutic index, ratio of IC50 for MDCK cells to IC50 for human BGC823 cells; outline: as §2
[6] = Therapeutic index, ratio of IC50 for MDCK cells to IC50 for human A549 cells; outline: as §2

Structure (SMILES) | IC50 (HepG2) [nM] | IC50 (HT-29) [nM] | IC50 (HeLa [1]) [nM] | IC50 (BGC-823) [nM] | IC50 (A549) [nM] | IC50 (MDCK) [nM] | Ratio IC50 [2] | Ratio IC50 [3] | Ratio IC50 (HeLa [4]) | Ratio IC50 [5] | Ratio IC50 [6]
C=C(C)[C@@H]1CC[C@]2(C(=O)OCc3nc(C)c(C)nc3C)CC[C@]3(C)[C@H](CC[C@@H]4[C@@]5(C)CC[C@H](OC(=O)[C@H](C)NC(=O)CN)C(C)(C)[C@@H]5CC[C@]43C)[C@@H]12 | 2170 | 4380 | 5570 | 1490 | 2450 | > 40000 | >10 | >10 | >10 | >10 | >10
C=C(C)[C@@H]1CC[C@]2(C(=O)OCc3nc(C)c(C)nc3C)CC[C@]3(C)[C@H](CC[C@@H]4[C@@]5(C)CC[C@H](OC(=O)[C@H](C)NC(=O)[C@@H]6CCCN6)C(C)(C)[C@@H]5CC[C@]43C)[C@@H]12 | 3390 | 3560 | 2330 | 2520 | 4080 | > 40000 | >10 | >10 | >10 | >10 | >10
C=C(C)[C@@H]1CC[C@]2(C(=O)OCc3nc(C)c(C)nc3C)CC[C@]3(C)[C@H](CC[C@@H]4[C@@]5(C)CC[C@H](OC(=O)[C@@H](N)CCCCN)C(C)(C)[C@@H]5CC[C@]43C)[C@@H]12 | 2390 | 2640 | 2620 | 2160 | 1260 | > 40000 | >10 | >10 | >10 | >10 | >10
